The subject of experiment [1] is Plasmodium yoelii nigeriensis. The experiment is described as follows: Antimalarial activity against multi drug-resistant Plasmodium yoelii nigeriensis infected in Swiss mice (Mus musculus) assessed as suppression of parasitaemia level at 96 mg/kg, perorally daily for 4 days. Type of experiment: functional. The note with it: route oral. Summed up: (§1)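 Swiss mice (25 ± 1 g) infected day 0 with 1×10^6 parasitized RBC of multidrug-resistant P. yoelii nigeriensis. Groups of five dosed orally in groundnut oil (0.1 ml per dose), days 0–3, two divided doses daily. Parasitaemia read from thin blood smears on day 4 as % suppression. 100% means no parasites seen in 50 oil-immersion fields. β-Arteether was the positive control.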

The test system of experiment [2] is Plasmodium yoelii nigeriensis. The experiment is described as follows: Antimalarial activity against multi drug-resistant Plasmodium yoelii nigeriensis infected in Swiss mice (Mus musculus) assessed as protection of patent infection at 48 mg/kg, perorally daily for 4 days measured after 28 days. Type of experiment: functional, organism-based. Also on record: dose 48 mg/kg. Summed up:
(§2)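 Colony-bred Swiss mice (25 ± 1 g) inoculated day 0 with 1×10^6 parasitized RBC of P. yoelii nigeriensis (resistant to chloroquine, mefloquine, halofantrine). Five mice per dose. Oral dosing in groundnut oil, 0.1 ml per dose, days 0–3, given as two divided doses daily. Thin blood smears read through day 28. Mice without patent infection by day 28 scored cured, expressed as cured/treated.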

Experiment [3] has as its system Plasmodium yoelii nigeriensis. Nature of the experiment: Antimalarial activity against multi drug-resistant Plasmodium yoelii nigeriensis infected in Swiss mice (Mus musculus) assessed as suppression of parasitaemia level at 24 mg/kg, perorally daily for 4 days. Type of experiment: functional. The following applies: route oral. In a few lines: as §1
The subject of experiment [4] is Plasmodium yoelii nigeriensis. The experiment is described as follows: Antimalarial activity against multi drug-resistant Plasmodium yoelii nigeriensis infected in Swiss mice (Mus musculus) assessed as suppression of parasitaemia level at 48 mg/kg, perorally daily for 4 days. Type of experiment: functional. The following applies: route oral. Summed up: as §1
Experiment [5] concerns Plasmodium yoelii nigeriensis. The experiment is described as follows: Antimalarial activity against multi drug-resistant Plasmodium yoelii nigeriensis infected in Swiss mice (Mus musculus) assessed as protection of patent infection at 96 mg/kg, perorally daily for 4 days measured after 28 days. Also on record: dose 96 mg/kg. Type of experiment: functional, organism-based. In a few lines:
as §2

Experiment [6] has as its system Plasmodium yoelii nigeriensis. Nature of the experiment: Antimalarial activity against multi drug-resistant Plasmodium yoelii nigeriensis infected in Swiss mice (Mus musculus) assessed as protection of patent infection at 24 mg/kg, perorally daily for 4 days measured after 28 days. Type of experiment: functional, organism-based. Also noted: dose 24 mg/kg. In a few lines:
as §2

Active and inactive are the calls of the source. The rule behind the calls is not given here.

Turning to `C=C(c1ccc(Oc2ccccc2)cc1)C1COC2(CCCC2)OO1` (stereo unspecified), the Activity in experiment [1] was found to be 100%.
On the same count and under the same terms, as for `C=C(c1ccc(Oc2ccc3ccccc3c2)cc1)C1COC2(OO1)C1CC3CC(C1)CC2C3` (stereo unspecified), the figure is 100%.
For the molecule `C=C(c1ccc(Oc2ccc3ccccc3c2)cc1)C1COC2(CCCC2)OO1` (stereo unspecified), the result in experiment [2] and in experiment [5] was Active. The Activity in experiment [3], in experiment [1] and in experiment [4] was 100% each time. Moreover, the outcome in experiment [6] was inactive.
With `C=C(c1ccc(Oc2ccccc2)cc1)C1COC2(CCCCC2)OO1` (stereo unspecified), the Activity in experiment [1] is listed as 100%.
As to `CCO[C@H]1O[C@@H]2O[C@@]3(C)CC[C@H]4[C@H](C)CC[C@@H]([C@H]1C)[C@@]24OO3` [ARTEMOTIL], the result in experiment [2] was Active. Further, the Activity in experiment [3] and in experiment [4] was 100% in each case.
Regarding `C=C(c1ccc(Oc2cccc3ccccc23)cc1)C1COC2(OO1)C1CC3CC(C1)CC2C3` (stereo unspecified), the Activity in experiment [1] turned out to be 93.15%. For the same molecule, the result in experiment [5] was inactive.
With `C=C(c1ccc(Oc2ccccc2)cc1)C1COC2(OO1)C1CC3CC(C1)CC2C3` (stereo unspecified), the Activity in experiment [1] came out at 100%.
The same measure, in the same setting: as for `C=C(c1ccc(Oc2ccc3ccccc3c2)cc1)C1COC2(CCCCC2)OO1` (stereo unspecified), the figure is 100%.
Regarding `C=C(c1ccc(Oc2cccc3ccccc23)cc1)C1COC2(CCCC2)OO1` (stereo unspecified), the result in experiment [2] and in experiment [5] was Active. Moreover, the Activity in experiment [3], in experiment [1] and in experiment [4] was 100% each time. Besides, the outcome in experiment [6] was inactive.
For `C=C(c1ccc(Oc2ccc(-c3ccccc3)cc2)cc1)C1COC2(OO1)C1CC3CC(C1)CC2C3` (stereo unspecified), in experiment [1], the Activity came out at 100%.
For `C=C(c1ccc(Oc2ccc(-c3ccccc3)cc2)cc1)C1COC2(CCCC2)OO1` (stereo unspecified), in experiment [2], the outcome was inactive. Moreover, the Activity in experiment [1] and in experiment [4] was 100% each time. Moreover, in experiment [5], the outcome was Active.
`C=C(c1ccc(Oc2ccc(-c3ccccc3)cc2)cc1)C1COC2(CCCCC2)OO1` (stereo unspecified): the Activity in experiment [1] turned out to be 84.39%. For the same molecule, the result in experiment [5] was inactive.
The like results for `C=C(c1ccc(Oc2cccc3ccccc23)cc1)C1COC2(CCCCC2)OO1` (stereo unspecified) were, in that order, 92.81% and “inactive”.
